Results gathered from unrelated publications.
Compare with care: the assays were run in different laboratories.
Pancreatic alpha-amylase: Pancreatic alpha-amylase (Homo sapiens, UniProt P04746)
ALDH1A3: Retinaldehyde dehydrogenase 3 (ALDH1A3, Homo sapiens, UniProt P47895)
PADI4: Protein-arginine deiminase type-4 (PADI4, Homo sapiens, UniProt Q9UM07)
MAOB: Amine oxidase [flavin-containing] B (MAOB, Homo sapiens, UniProt P27338)
CA9: Carbonic anhydrase 9 (CA9, Homo sapiens, UniProt Q16790)

Compound | target | test | conditions | IC50 [µM]
COc1cc(/C=N/NC(=S)NN=Cc2cccs2)ccc1Oc1ccnc2cc(Cl)ccc12 | Pancreatic alpha-amylase | enzyme activity, inhibitor, absorbance |  | 60
Cc1ccc(-c2cccc(C=O)c2)c(C)c1 | ALDH1A3 | enzyme activity, inhibitor |  | 14.9
Cc1ccc(COc2ccc3ccc(C(=O)N[C@@H](CCCNC(=N)CCl)C(=O)NCc4ccccc4)cc3c2)cc1 | PADI4 | enzyme activity, inhibitor, fluorescence | with preincubation | 2.19
COc1cc(/C=N/NC(=S)N/N=C\c2ccc([N+](=O)[O-])cc2)ccc1Oc1ccnc2cc(Cl)ccc12 | Pancreatic alpha-amylase | enzyme activity, inhibitor, absorbance |  | 53
CN(C)c1ccc2cc(C(=O)N[C@@H](CCCN=C(N)CCl)C(=O)NCc3ccccc3)ccc2c1 | PADI4 | enzyme activity, inhibitor, fluorescence | with preincubation | 2.86
COc1cc(/C=N/NC(=S)N/N=C/c2ccc(F)cc2)ccc1Oc1ccnc2cc(Cl)ccc12 | Pancreatic alpha-amylase | enzyme activity, inhibitor, absorbance |  | 54.3
CN1CCC(CNc2ccc3ncc(-c4cccc(OC(F)(F)F)c4)n3n2)CC1 | Beta-1 adrenergic receptor (ADRB1, Homo sapiens, UniProt P08588) | cAMP, antagonist |  | 6.75
N=C(CCl)NCCC[C@H](NC(=O)c1cccc(NC(=O)c2cc3c(s2)CCC3)c1)C(=O)NCc1ccccc1 | PADI4 | enzyme activity, inhibitor, fluorescence | with preincubation | 0.454
O=C(Nc1cccc(Cl)c1)c1ccc2c(c1)C(=O)NC2=O | MAOB | enzyme activity, inhibitor |  | 0.29
N=C(CCl)NCCC[C@H](NC(=O)c1ccc(B(O)O)cc1)c1nc2ccccc2[nH]1 | PADI4 | enzyme activity, inhibitor, fluorescence | with preincubation | 2.2
COc1ccc(N(Cc2csc(-c3ccc(Br)cc3)n2)C(=O)CCCCCC(=O)NO)cc1 | Histone deacetylase 9 (HDAC9, Homo sapiens, UniProt Q9UKV0) | enzyme activity, inhibitor |  | > 10
N=C(CCl)NCCC[C@H](NC(=O)c1ccc2ccc(O)cc2c1)C(=O)NCc1ccccc1 | PADI4 | enzyme activity, inhibitor, fluorescence | with preincubation | 0.204
O=C(N[C@@H](CSCc1nc2cc([N+](=O)[O-])ccc2[nH]1)C(=O)NO)c1ccccc1 | Lactoylglutathione lyase (GLO1, Homo sapiens, UniProt Q04760) | enzyme activity, inhibitor |  | 454
C[C@@]12C[C@@]3(O)O[C@@H](O1)[C@]1(COC(=O)c4ccccc4)[C@H]3C[C@@]12O[C@@H]1O[C@H](COC(=O)c2cc(O)c(O)c(O)c2)[C@@H](O)[C@H](O)[C@H]1O | Catechol O-methyltransferase (Comt, Rattus norvegicus, UniProt P22734) | enzyme activity, inhibitor |  | 16.2
O=C(CCNC(=O)CNC(=O)CC(c1ccccc1)(c1ccccc1)c1ccccc1)NC[C@H]1CCCN(Cc2ccc(F)cc2)C1 | Muscarinic acetylcholine receptor M4 (CHRM4, Homo sapiens, UniProt P08173) | ligand displacement, radioligand | cell membranes | 13.5
O=C(Nc1ccc(F)c(F)c1)c1ccc2c(c1)C(=O)NC2=O | MAOB | enzyme activity, inhibitor |  | 0.024
CS(=O)(=O)Nc1ccc(Nc2nc(-c3cc4ccccc4oc3=O)cs2)cc1Oc1ccccc1 | CA9 | enzyme activity, inhibitor |  | 1.69
OC[C@H]1O[C@@H](Oc2ccc(O)c3cccc(O)c23)[C@H](O)[C@@H](O)[C@@H]1O | ALDH1A3 | enzyme activity, inhibitor |  | < 10
N=C(CCl)NCCC[C@H](NC(=O)c1cccc(-c2ccc(O)cc2)c1)c1nc2ccccc2[nH]1 | PADI4 | enzyme activity, inhibitor, fluorescence | with preincubation | 0.426
COc1cc(/C=N/NC(=S)NN=Cc2ccncc2)ccc1Oc1ccnc2cc(Cl)ccc12 | Pancreatic alpha-amylase | enzyme activity, inhibitor, absorbance |  | 49.7
O=C(O)c1ccc(Nc2nc(-c3cc4cc(Br)ccc4oc3=O)cs2)cc1 | CA9 | enzyme activity, inhibitor |  | 4.38
